Assay outcomes: PubChem BioAssay, several laboratories
A selection: hits, their analogues and other compounds. The true share with any hit is near 1.9%.
TLR9-MyD88 block: blocks human TLR9 binding to MyD88; Q9NR96+Q99836; CHO BLA complementation TLR9-MyD88, CCF4 FRET ratio; inhibition, % at 4.98 µM; 340,000 tested, 0.21% active; AID 504734;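 active = inhibition above the mean over all tested compounds plus 3 SD, cut at about 21% in these data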;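 also: 0% = DMSO only wells and 100% = clavulanate BLA inhibitor control wells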
MC4R barr agon: agonists of human melanocortin 4 receptor (MC4R) beta-arrestin | P32245 | U2OS MC4R beta-arrestin complementation, luminescence; percent of melanotan II response, DMSO zero | activation, % at 8.9 µM | 360,000 tested, 0.98% active | AID 540308;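 active = activation above a per-plate cutoff, the mean activation of sample wells on that plate plus 3 SD, cut at about 8% in these data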
Target sequence (P32245 whole entry, looked up): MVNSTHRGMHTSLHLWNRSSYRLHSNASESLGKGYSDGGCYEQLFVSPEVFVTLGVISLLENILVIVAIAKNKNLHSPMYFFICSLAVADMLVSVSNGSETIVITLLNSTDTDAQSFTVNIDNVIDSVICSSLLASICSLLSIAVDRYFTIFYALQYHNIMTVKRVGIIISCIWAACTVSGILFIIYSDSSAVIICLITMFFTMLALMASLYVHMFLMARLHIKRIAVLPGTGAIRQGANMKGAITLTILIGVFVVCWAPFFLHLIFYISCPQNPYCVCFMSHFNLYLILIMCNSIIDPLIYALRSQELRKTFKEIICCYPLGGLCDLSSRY
NTR1 agonist: agonists of human neurotensin receptor NTR1. P30989. NTR1-U2OS beta-arrestin-GFP spot imaging, agonist mode. activation, % at 20 µM. 330,000 tested, 0.17% active. AID 493036;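 active = activation at or above 40% of the spot to cytoplasm intensity ratio, with at least 20 cells analyzed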;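 also: 0% = DMSO without peptide and 100% = 100 nM NTR1 peptide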
NOD2 RIPK2 PPI: blocks binding of human NOD2 to RIPK2 | CHO BLA complementation NOD2-RIPK2, CCF4 ratio | inhibition, % at 4.98 µM | 360,000 tested, 0.38% active; in the data active = inhibition above about 21%;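 also: 0% = vehicle only and 100% = reference blocker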
TLR4 MyD88 comp: inhibitors of human TLR4-MyD88 binding; O00206+Q99836; HeLa CL3-4 TLR4/MyD88 BLA complementation, FRET ratio; inhibition, % at 8.4 µM; 200,000 tested, 0.18% active; AID 861; in the data active = inhibition above about 25%;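 also: 0% = vehicle and 100% = reference inhibitor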
MC4R antagonist: human MC4R antagonism in cAMP assay. P32245. MC4R-expressing cells, MTII-stimulated cAMP, LANCE TR-FRET. inhibition, % at 6.5 µM. 360,000 tested, 0.48% active;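 active = inhibition above its plate's cutoff, the mean of tested wells on that plate plus 3 SD, cut at about 29% in these data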;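 also: 0% = Melanotan II alone and 100% = Melanotan II plus saturating MCL0020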
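Assay system: human MC4R-expressing U2OS cells; reagent: Melanotan II stimulation of cells; dosing: 6.5 µM single dose; timing: compound 30 min, challenge 1 h, detection 1 h; signal: TR-FRET cAMP assay; replicates: one well per compound, no replicates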
U2OS cAMP counter: counter-screen for MC4R antagonists: nonselective cAMP signaling inhibitors | shares compounds with MC4R antagonist | parental U2OS, forskolin cAMP, LANCE TR-FRET | inhibition, % at 6.5 µM | 1,600 tested, 26% active | AID 602193;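 active = mean inhibition over triplicates above the low-control well mean plus 3 SD, set per campaign, cut at about 13% in these data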;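 also: signal is single emission at 671 nm which falls as cellular cAMP rises; 0% = forskolin-stimulated wells and 100% = buffer without forskolin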
MC4R antag conf: human MC4R cAMP antagonism confirmation | MC4R-expressing cells, MTII-stimulated cAMP, TR-FRET | AID 602195 | 1,600 tested, 27% active | shares compounds with MC4R antagonist | inhibition, % at 6.5 µM; in the data active = inhibition above about 29%;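 also: 0% = agonist stimulated wells alone and 100% = agonist stimulated wells plus saturating reference antagonist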
Active calls of the source: *; / = not tested or not shown.

SMILES	TLR9-MyD88 block	MC4R barr agon	NTR1 agonist	NOD2 RIPK2 PPI	TLR4 MyD88 comp	MC4R antagonist	U2OS cAMP counter	MC4R antag conf
Cc1c(C(=O)NCc2ccc(F)cc2)oc2ccc(S(=O)(=O)N3CCOCC3)cc12	-0.8	1.8	-0.9	-7.2	/	32.0*	-0.9	-1.4
CCCCCCNc1nc(-c2ccc(OC)cc2)c(CCC(=O)O)s1	2.0	1.4	-1.8	-6.7	-1.9	29.5*	-2.9	-1.3
CN(Cc1c(F)cccc1Cl)C(=O)CCc1c[nH]c2ccccc12	-13.2	-2.3	1.2	1.1	/	29.2*	3.4	1.4
COc1ccc(CC(=O)Oc2ccc(C(C)(C)C)cc2)cc1S(=O)(=O)N1CCOCC1	2.4	-3.1	1.6	-0.5	/	31.9*	11.8	14.4
O=C(Nc1ccccn1)c1ccc(Br)s1	-5.6	1.9	0.9	-4.8	/	30.6*	2.6	2.1
COc1ccc(-c2sc3ccc(N4CCOCC4)cc3c2-c2ccc(OC)c(F)c2)cc1	0.5	1.3	10.6	1.7	/	8.3	/	/
O=C(NCC1CCCCC1)c1cccc(-c2ccc(O)cc2)c1	1.3	4.0	10.1	-0.1	/	23.0	/	/
O=C(CNC(=O)c1ccc(Oc2ccccc2)cc1)OC1CCCCC1=O (stereo not drawn)	7.6	-1.9	0.1	1.1	6.6	33.6*	12.4	24.3
COc1cc(/C=C2\C(=N)N3N=C(C(C)C)SC3=NC2=O)ccc1OCCOc1ccc(NC(C)=O)cc1	-0.5	-0.7	3.0	0.3	/	3.6	/	/
O=C(/C(=C\c1ccccc1)c1nc2ccccc2[nH]1)c1ccc(Cl)cc1	-13.2	0.7	15.8	-6.5	0.8	4.0	/	/
CCN(c1ccccc1)S(=O)(=O)c1ccc(OC)c(NC(=O)Cn2cnc3c2c(=O)n(C)c(=O)n3C)c1	0.4	6.2	-0.5	-8.1	-5.3	41.4*	3.9	10.2
O=C(Nc1ccccc1)Nc1ccccc1NS(=O)(=O)c1cccs1	5.2	0.7	0.5	-7.8	-5.3	30.0*	0.6	8.0
CC1=Nn2c(nnc2-c2cc(-c3ccccc3)n[nH]2)SC1	-4.2	0.7	1.0	-9.9	2.0	12.6	/	/
COc1ccc(S(=O)(=O)N(C)C)cc1NC(=O)COC(=O)c1nn(C)c(=O)c2ccccc12	0.0	0.6	-0.9	-6.5	-4.7	33.7*	6.3	13.5
CCc1ccc(S(=O)(=O)Nc2cc3c(cc2C)n(C)c(=O)n3C)cc1	-32.7	-3.2	0.4	-6.5	/	-8.6	/	/
C=CCn1c(C)cc(/C([O-])=C(/C(=S)Nc2ccc(OC(F)F)cc2)[n+]2ccc(N(C)C)cc2)c1C	-18.7	2.1	0.1	-1.7	1.6	28.6*	1.9	4.4
Cc1ccc(S(=O)(=O)N(C)CC(=O)OCC(=O)N2CCN(c3ccccc3)CC2)cc1	-3.5	-0.9	0.7	-8.0	9.2	33.2*	19.9*	20.9
CC(=O)c1sc(NC(=O)c2cccc(N3C(=O)CCC3=O)c2)nc1-c1ccccc1	-4.5	-1.6	-0.8	-2.7	/	67.5*	10.2	0.9
O=C(O)c1sc2cccc(Cl)c2c1Cl	14.5	-0.6	2.5	-6.5	-6.1	9.8	/	/
Cc1c(-c2ccccc2)oc2c(C(=O)OCC(=O)Nc3ccc(F)cc3)cccc2c1=O	-1.6	-2.8	3.8	-9.2	3.1	-6.1	/	/
O=C(CS(=O)c1ccc(C(F)(F)F)cc1[N+](=O)[O-])Oc1ccccc1 (stereo not drawn)	-8.9	3.3	14.6	8.9	12.5	49.2*	13.0	33.9*
CC1(C(=O)Nc2ccc(Cl)c(C(F)(F)F)c2)Cc2c(-c3ccc(C(N)=O)cc3)ccnc2O1 (stereo not drawn)	/	-2.1	/	-1.1	/	8.2	/	/
COc1ccc(N2C(=O)CSC2c2ccc(F)cc2)cc1 (stereo not drawn)	2.5	-0.9	-0.6	4.5	/	2.0	/	/
CCc1ccc(N2CCN(S(=O)(=O)CC34CCC(CC3=O)C4(C)C)CC2)cc1 (stereo not drawn)	-13.4	0.8	6.6	-4.1	/	15.0	/	/
O=S(=O)(/C(=C/c1ccc(C(F)(F)F)cc1)c1nc2ccccc2[nH]1)c1ccccc1	1.0	-1.8	/	14.1	19.9	34.9*	13.2*	48.0*
SMILES	TLR9-MyD88 block	MC4R barr agon	NTR1 agonist	NOD2 RIPK2 PPI	TLR4 MyD88 comp	MC4R antagonist	U2OS cAMP counter	MC4R antag conf
Cc1nnc2n(-c3ccccc3)c(=O)c3c4c(sc3n12)CCCC4	-3.5	-0.7	-0.8	-5.2	3.8	29.4*	0.1	16.3
COCCn1c(SCC(=O)NC2CCCC2)nnc1-c1ccco1	4.5	-2.0	-0.6	-6.6	/	6.2	/	/
Cc1ccoc1C(=O)N1CCCC(CCC(=O)N2CCN(c3ccccn3)CC2)C1 (stereo not drawn)	-4.0	0.1	-0.3	3.0	3.0	30.7*	3.2	6.7
CCCC1NC(=O)c2cccnc2-n2c1nc1ccc(Cl)cc1c2=O (stereo not drawn)	-0.3	-2.1	/	2.6	/	1.7	/	/
CC(=O)c1nn(-c2cccc(Br)c2)cc1C(=O)c1ccco1	0.9	-1.5	0.7	-5.0	-2.7	1.1	/	/
CC(CCc1ccccc1)NC(=O)CN1CCSc2ccccc21 (stereo not drawn)	-1.7	-1.4	-1.4	4.3	-13.1	31.1*	-1.0	-1.9
O=C1CCN(Cc2ccccc2)C=C1c1cccc(O)c1	-4.2	-0.3	-2.7	-13.0	/	-0.4	/	/
COc1cc(/C=C2\C(=N)N3N=C(C)SC3=NC2=O)cc(Cl)c1OCCOc1ccc(NC(C)=O)cc1	4.6	0.2	-0.7	1.9	/	30.1*	5.8	1.3
CO/N=C(\c1nonc1N)N1CCN(c2ccc([N+](=O)[O-])cc2Cl)CC1	4.4	-0.9	4.5	2.0	6.8	8.8	/	/
C=C(C(=O)c1ccccc1)C(C)CC(=O)c1ccccc1 (stereo not drawn)	1.2	-1.4	8.8	3.4	12.8	32.7*	23.2*	50.1*
CCCCNC(=O)C1(C)CCCCN1C(=O)c1ccc2c(c1)CCO2 (stereo not drawn)	/	1.0	/	-6.7	/	-2.3	/	/
Cc1nc2ccc(S(=O)(=O)NCC(=O)N3CCC(C)CC3)cc2s1	-1.2	3.6	-1.4	-1.8	5.0	1.8	/	/
CCCC1=C(C(=O)OCC)C(c2cc(Cl)cc(OC)c2OCc2ccccc2)NC(=O)N1 (stereo not drawn)	-7.1	2.0	11.8	1.2	-9.3	15.0	/	/
CCC1(C)Cc2ccccc2-c2[nH]c(=S)[nH]c(=O)c21 (stereo not drawn)	-2.6	-0.8	3.2	-12.9	/	29.3*	19.7*	46.5*
